# The source made the active and inactive calls. The calls are words filed in the database; no cut-off is given here.
# How the values were obtained:
# [1] = system: Oocyte; experiment: Modulation of G2-M cell cycle progression in Xenopus oocytes assessed as acceleration of progesterone-stimulated maturation by measuring germinal vesicle breakdown after overnight incubation; type: functional, cell-based; settings: Xenopus laevis
# Summary of the method: (§1)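 Isolated Xenopus oocytes (20 per well) were incubated overnight with compound added from DMSO stock (100 µM starting concentration, 1% DMSO final). Next morning GVBD was scored by the appearance of a white spot on the animal pole. Oocytes without spots then received 2 µg/ml progesterone. Time to GVBD was expressed relative to the GVBD50 of DMSO controls, where 1.0 means no change, 2.0 means no maturation and 0.0 means spontaneous GVBD.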
# [2] = system: Oocyte; experiment: Modulation of G2-M cell cycle progression in Xenopus oocytes assessed as acceleration of progesterone-stimulated oocyte progression to germinal vesicle breakdown at 5 to 50 uM measured after overnight incubation relative to DMSO-treated control; type: functional; summary of the method: as §1
# [3] = system: Oocyte; experiment: Modulation of G2-M cell cycle progression in Xenopus oocytes assessed as inhibition of progesterone-stimulated maturation by measuring germinal vesicle breakdown at 100 uM measured after overnight incubation; type: functional, cell-based; summary of the method: as §1
# [4] = system: Oocyte; experiment: Modulation of G2-M cell cycle progression in Xenopus oocytes assessed as effect on phenotype upon progression to GVBD during oocyte maturation in presence of progesterone; type: functional, cell-based; summary of the method: as §1
# [5] = system: Oocyte; experiment: Modulation of G2-M cell cycle progression in Xenopus oocytes assessed as delay time to germinal vesicle breakdown at 100 uM measured after overnight incubation in presence of progesterone; type: functional, cell-based; summary of the method: as §1
# [6] = system: Xenopus; experiment: Activation of progesterone-independent MAPK in Xenopus oocytes assessed as enzyme phosphorylation at 100 uM measured prior to GVBD completion; type: cell-based
# Summary of the method: (§2)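 Oocytes treated with compound or DMSO were lysed in NP40 buffer with sodium vanadate and protease inhibitors, clarified, run on 10% gels and blotted to nitrocellulose. Blots were blocked in 1% BSA/TBST and probed at 1:1000 with phospho-Cdc2 Tyr15 (inhibitory) and phospho-MAP kinase Thr202/Tyr204 (activating) antibodies, then HRP secondary with ECL detection.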
# [7] = system: Xenopus; experiment: Activation of progesterone-independent MAPK in Xenopus oocytes assessed as de-phosphorylation of MPF at 100 uM measured after GVBD completion; type: cell-based; summary of the method: as §2
# [8] = system: Xenopus; experiment: Activation of progesterone-independent MAPK in Xenopus oocytes assessed as enzyme phosphorylation at 100 uM measured after GVBD completion; type: cell-based; summary of the method: as §2
# [9] = system: Oocyte; experiment: Modulation of G2-M cell cycle progression in Xenopus oocytes assessed as induction of oocyte progression to germinal vesicle breakdown by measuring appearance of white spot on animal pole after overnight incubation in absence of progesterone; type: functional, cell-based; summary of the method: as §1
# [10] = system: Xenopus; experiment: Activation of CDK1/Cyclin B (MPF) in Xenopus oocytes assessed as retention of inhibitory phosphorylation of CDK1 at 100 uM measured prior to GVBD completion; type: cell-based; summary of the method: as §2
# [11] = system: Oocyte; experiment: Modulation of G2-M cell cycle progression in Xenopus oocytes assessed as induction of spontaneous maturation by measuring germinal vesicle breakdown at 100 uM after overnight incubation in absence of progesterone; type: functional, cell-based; summary of the method: as §1
Compound,Activity [4],other results
C/C1=C\CC[C@@]2(C)O[C@@H]2[C@H]2OC(=O)[C@@H](CNCCCn3ccnc3)[C@@H]2CC1,,EC50 [1]: < 5 µM; fold change (FC) [2]: 2; inhibition [3]: Active
C/C1=C\CC[C@@]2(C)O[C@@H]2[C@H]2OC(=O)[C@@H](Cn3cnc(C(F)(F)F)c3)[C@@H]2CC1,inactive,
C/C1=C\CC[C@@]2(C)O[C@@H]2[C@H]2OC(=O)[C@@H](Cn3ccnc3C)[C@@H]2CC1,inactive,
C/C1=C\CC[C@@]2(C)O[C@@H]2[C@H]2OC(=O)[C@@H](Cn3cnc([N+](=O)[O-])c3)[C@@H]2CC1,inactive,
C/C1=C\CC[C@@]2(C)O[C@@H]2[C@H]2OC(=O)[C@@H](Cn3ccnc3)[C@@H]2CC1,inactive,
C/C1=C\CC[C@@]2(C)O[C@@H]2[C@H]2OC(=O)[C@@H](CNCc3nc4ccccc4[nH]3)[C@@H]2CC1,inactive,
C/C1=C\CC[C@@]2(C)O[C@@H]2[C@H]2OC(=O)[C@@H](CNCCN3CCOCC3)[C@@H]2CC1,,Activity [5]: Active
C/C1=C\CC[C@@]2(C)O[C@@H]2[C@H]2OC(=O)[C@@H](CNCC3CCNCC3)[C@@H]2CC1,inactive,
C=C1C(=O)O[C@@H]2C3O[C@]3(C)CC/C=C(\C)CC[C@@H]12 (stereo not given in full),inactive,
C/C1=C\CC[C@@]2(C)O[C@@H]2[C@H]2OC(=O)[C@@H](Cn3cnc(CO)c3)[C@@H]2CC1,inactive,
C/C1=C\CC[C@@]2(C)O[C@@H]2[C@H]2OC(=O)[C@@H](CNc3nc4ccccc4[nH]3)[C@@H]2CC1,,Activity [6]: Active; Activity [7]: Active; Activity [8]: Active; Activity [9]: Dose-dependent effect; Activity [10]: inactive; Activity [11]: Active
C/C1=C\CC[C@@]2(C)O[C@@H]2[C@H]2OC(=O)[C@@H](CN(C)C)[C@@H]2CC1,inactive,
CSc1nc(NC[C@@H]2C(=O)O[C@H]3[C@H]2CC/C(C)=C/CC[C@@]2(C)O[C@H]32)n[nH]1,inactive,

# Reference: ChEMBL document CHEMBL3232898, “Heterocyclic aminoparthenolide derivatives modulate G(2)-M cell cycle progression during Xenopus oocyte maturation” (Bioorg Med Chem Lett, 2014)
